Experimental data: ChEMBL document CHEMBL1145255, “Synthesis and antifungal activity of 5-arylamino-4,7-dioxobenzo[b]thiophenes” (2005)
Values after ≈ are worked out from the molar mass of the structure shown.

Key:
Assay type in all cases: functional
[1] = tested on: Pichia kudriavzevii; assay: In vitro minimum inhibitory concentration against Candida krusei Berkout KCCM 11655 strain at 37 degree C after 1 day of treatment; details: KCCM 11655, 24 h
In short: (§1)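 Two-fold broth dilution MIC in modified Sabouraud dextrose broth, inoculum about 1 × 10⁵ cells/mL, incubated at 37 °C. MIC was read after 1 day for the Candida species and after 2 days for A. niger.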

[2] = tested on: Aspergillus niger; assay: In vitro minimum inhibitory concentration against Aspergillus niger KCTC 1231 strain at 37 degree C after 2 day of treatment; details: KCTC 1231, 48 h; in short: as §1
[3] = tested on: Candida albicans; assay: In vitro minimum inhibitory concentration against Candida albicans Berkout KCCM 50235 strain at 37 degree C after 1 day of treatment; details: KCCM 50235, 24 h; in short: as §1
[4] = tested on: Candida tropicalis; assay: In vitro minimum inhibitory concentration against Candida tropicalis Berkout KCCM 50662 strain at 37 degree C after 1 day of treatment; details: KCCM 50662, 24 h; in short: as §1

| Structure (SMILES) | MIC [1] | MIC [2] | MIC [3] | MIC [4] |
| --- | --- | --- | --- | --- |
| COc1ccc(NC2=C(Cl)C(=O)c3sc(CO)cc3C2=O)cc1 | 3.2 µg/mL (≈ 9.15 µM) | 50 µg/mL (≈ 143 µM) | 25 µg/mL (≈ 71.5 µM) | 1.6 µg/mL (≈ 4.57 µM) |
| COC(=O)c1cc2c(s1)C(=O)C=C(Nc1ccc(F)cc1)C2=O | 25 µg/mL (≈ 75.5 µM) | > 50 µg/mL | > 50 µg/mL | 25 µg/mL (≈ 75.5 µM) |
| O=C1C=CC(=O)c2sc(CO)cc21 | 50 µg/mL (≈ 257 µM) | 50 µg/mL (≈ 257 µM) | > 50 µg/mL | 25 µg/mL (≈ 129 µM) |
| COC(=O)c1cc2c(s1)C(=O)C(Cl)=C(Nc1ccc(C)cc1)C2=O | 25 µg/mL (≈ 69.1 µM) | 50 µg/mL (≈ 138 µM) | 0.8 µg/mL (≈ 2.21 µM) | 12.5 µg/mL (≈ 34.5 µM) |
| O=C1C(Nc2ccc(Cl)cc2)=C(Cl)C(=O)c2sc(CO)cc21 | 1.6 µg/mL (≈ 4.52 µM) | > 50 µg/mL | 12.5 µg/mL (≈ 35.3 µM) | 0.4 µg/mL (≈ 1.13 µM) |
| COC(=O)c1cc2c(s1)C(=O)C=C(Nc1ccc(O)cc1)C2=O | 12.5 µg/mL (≈ 38 µM) | 50 µg/mL (≈ 152 µM) | 50 µg/mL (≈ 152 µM) | 0.4 µg/mL (≈ 1.21 µM) |
| COC(=O)c1cc2c(s1)C(=O)C(Cl)=C(Nc1ccccc1)C2=O | 6.3 µg/mL (≈ 18.1 µM) | 12.5 µg/mL (≈ 35.9 µM) | 0.8 µg/mL (≈ 2.3 µM) | 3.2 µg/mL (≈ 9.2 µM) |
| COC(=O)c1cc2c(s1)C(=O)C=C(Nc1ccc(Cl)cc1)C2=O | 25 µg/mL (≈ 71.9 µM) | 50 µg/mL (≈ 144 µM) | 50 µg/mL (≈ 144 µM) | 6.3 µg/mL (≈ 18.1 µM) |
| COC(=O)c1cc2c(s1)C(=O)C(Cl)=C(Nc1ccc(O)cc1)C2=O | 6.3 µg/mL (≈ 17.3 µM) | 50 µg/mL (≈ 137 µM) | 12.5 µg/mL (≈ 34.4 µM) | 0.8 µg/mL (≈ 2.2 µM) |
| Cc1ccc(NC2=CC(=O)c3sc(CO)cc3C2=O)cc1 | 25 µg/mL (≈ 83.5 µM) | 3.2 µg/mL (≈ 10.7 µM) | > 50 µg/mL | 25 µg/mL (≈ 83.5 µM) |
| COC(=O)c1cc2c(s1)C(=O)C=C(Nc1ccc(C)cc1)C2=O | 6.3 µg/mL (≈ 19.2 µM) | 50 µg/mL (≈ 153 µM) | 50 µg/mL (≈ 153 µM) | 3.2 µg/mL (≈ 9.78 µM) |
| COC(=O)c1cc2c(s1)C(=O)C(Cl)=C(Nc1ccc(F)cc1)C2=O | 25 µg/mL (≈ 68.3 µM) | 12.5 µg/mL (≈ 34.2 µM) | 12.5 µg/mL (≈ 34.2 µM) | 6.3 µg/mL (≈ 17.2 µM) |
| COC(=O)c1cc2c(s1)C(=O)C(Cl)=C(Nc1ccc(C(F)(F)F)cc1)C2=O | 25 µg/mL (≈ 60.1 µM) | 50 µg/mL (≈ 120 µM) | 12.5 µg/mL (≈ 30.1 µM) | 1.6 µg/mL (≈ 3.85 µM) |
| Nc1nc(=O)[nH]cc1F [FLUCYTOSINE] | 6.3 µg/mL (≈ 48.8 µM) | 12.5 µg/mL (≈ 96.8 µM) | 6.3 µg/mL (≈ 48.8 µM) | 12.5 µg/mL (≈ 96.8 µM) |
| COc1ccc(NC2=CC(=O)c3sc(CO)cc3C2=O)cc1 | 25 µg/mL (≈ 79.3 µM) | 3.2 µg/mL (≈ 10.1 µM) | 3.2 µg/mL (≈ 10.1 µM) | 0.8 µg/mL (≈ 2.54 µM) |
| O=C1C(Nc2ccc(C(F)(F)F)cc2)=C(Cl)C(=O)c2sc(CO)cc21 | 3.2 µg/mL (≈ 8.25 µM) | 50 µg/mL (≈ 129 µM) | 50 µg/mL (≈ 129 µM) | 0.4 µg/mL (≈ 1.03 µM) |
| COC(=O)c1cc2c(s1)C(=O)C=C(Nc1ccc(Br)cc1)C2=O | 12.5 µg/mL (≈ 31.9 µM) | 50 µg/mL (≈ 127 µM) | 50 µg/mL (≈ 127 µM) | 0.2 µg/mL (≈ 0.51 µM) |
| O=C1C(Nc2ccc(C(F)(F)F)cc2)=CC(=O)c2sc(CO)cc21 | 12.5 µg/mL (≈ 35.4 µM) | 0.8 µg/mL (≈ 2.26 µM) | 0.8 µg/mL (≈ 2.26 µM) | 0.8 µg/mL (≈ 2.26 µM) |
| O=C1C(Nc2ccc(I)cc2)=CC(=O)c2sc(CO)cc21 | 25 µg/mL (≈ 60.8 µM) | 3.2 µg/mL (≈ 7.78 µM) | 50 µg/mL (≈ 122 µM) | 1.6 µg/mL (≈ 3.89 µM) |
| COC(=O)c1cc2c(s1)C(=O)C(Cl)=C(Nc1ccc(Cl)cc1)C2=O | 25 µg/mL (≈ 65.4 µM) | 25 µg/mL (≈ 65.4 µM) | 12.5 µg/mL (≈ 32.7 µM) | 6.3 µg/mL (≈ 16.5 µM) |

| Structure (SMILES) | MIC [1] | MIC [2] | MIC [3] | MIC [4] |
| --- | --- | --- | --- | --- |
| O=C1C(Nc2ccc(Br)cc2)=CC(=O)c2sc(CO)cc21 | 3.2 µg/mL (≈ 8.79 µM) | 3.2 µg/mL (≈ 8.79 µM) | 50 µg/mL (≈ 137 µM) | 12.5 µg/mL (≈ 34.3 µM) |
| O=C1C(Nc2ccc(O)cc2)=CC(=O)c2sc(CO)cc21 | 12.5 µg/mL (≈ 41.5 µM) | 0.8 µg/mL (≈ 2.65 µM) | 0.8 µg/mL (≈ 2.65 µM) | 0.8 µg/mL (≈ 2.65 µM) |
| COC(=O)c1cc2c(s1)C(=O)C(Cl)=C(Nc1ccc(Br)cc1)C2=O | 25 µg/mL (≈ 58.6 µM) | 25 µg/mL (≈ 58.6 µM) | 0.8 µg/mL (≈ 1.87 µM) | 3.2 µg/mL (≈ 7.5 µM) |
| O=C1C(Nc2ccc(O)cc2)=C(Cl)C(=O)c2sc(CO)cc21 | > 50 µg/mL | > 50 µg/mL | > 50 µg/mL | 25 µg/mL (≈ 74.5 µM) |
| O=C1C(Nc2ccccc2)=C(Cl)C(=O)c2sc(CO)cc21 | 1.6 µg/mL (≈ 5 µM) | 12.5 µg/mL (≈ 39.1 µM) | 6.3 µg/mL (≈ 19.7 µM) | 3.2 µg/mL (≈ 10 µM) |
| COC(=O)c1cc2c(s1)C(=O)C=CC2=O | > 50 µg/mL | > 50 µg/mL | > 50 µg/mL | 25 µg/mL (≈ 113 µM) |
| O=C1C(Nc2ccc(Br)cc2)=C(Cl)C(=O)c2sc(CO)cc21 | 0.8 µg/mL (≈ 2.01 µM) | 50 µg/mL (≈ 125 µM) | 50 µg/mL (≈ 125 µM) | 0.8 µg/mL (≈ 2.01 µM) |
| COC(=O)c1cc2c(s1)C(=O)C=C(Nc1ccc(I)cc1)C2=O | 6.3 µg/mL (≈ 14.3 µM) | 50 µg/mL (≈ 114 µM) | 50 µg/mL (≈ 114 µM) | 0.2 µg/mL (≈ 0.455 µM) |
| O=C1C(Nc2ccc(F)cc2)=CC(=O)c2sc(CO)cc21 | > 25 µg/mL | 25 µg/mL (≈ 82.4 µM) | 50 µg/mL (≈ 165 µM) | 12.5 µg/mL (≈ 41.2 µM) |
| COC(=O)c1cc2c(s1)C(=O)C=C(Nc1ccccc1)C2=O | 12.5 µg/mL (≈ 39.9 µM) | 50 µg/mL (≈ 160 µM) | 50 µg/mL (≈ 160 µM) | 6.3 µg/mL (≈ 20.1 µM) |
| O=C1C(Nc2ccc(Cl)cc2)=CC(=O)c2sc(CO)cc21 | > 25 µg/mL | 25 µg/mL (≈ 78.2 µM) | > 50 µg/mL | 12.5 µg/mL (≈ 39.1 µM) |
| O=C1C(Nc2ccc(F)cc2)=C(Cl)C(=O)c2sc(CO)cc21 | 1.6 µg/mL (≈ 4.74 µM) | 50 µg/mL (≈ 148 µM) | 12.5 µg/mL (≈ 37 µM) | 0.4 µg/mL (≈ 1.18 µM) |
| O=C1C(Nc2ccc(I)cc2)=C(Cl)C(=O)c2sc(CO)cc21 | 1.6 µg/mL (≈ 3.59 µM) | 50 µg/mL (≈ 112 µM) | 50 µg/mL (≈ 112 µM) | 1.6 µg/mL (≈ 3.59 µM) |
| COC(=O)c1cc2c(s1)C(=O)C(Cl)=C(Nc1ccc(I)cc1)C2=O | 25 µg/mL (≈ 52.8 µM) | 3.2 µg/mL (≈ 6.76 µM) | 6.3 µg/mL (≈ 13.3 µM) | 1.6 µg/mL (≈ 3.38 µM) |
| COC(=O)c1cc2c(s1)C(=O)C=C(Nc1ccc(OC)cc1)C2=O | 25 µg/mL (≈ 72.8 µM) | > 50 µg/mL | > 50 µg/mL | 6.3 µg/mL (≈ 18.3 µM) |
| O=C1C(Nc2ccccc2)=CC(=O)c2sc(CO)cc21 | 6.3 µg/mL (≈ 22.1 µM) | 0.8 µg/mL (≈ 2.8 µM) | 50 µg/mL (≈ 175 µM) | 0.8 µg/mL (≈ 2.8 µM) |
| COC(=O)c1cc2c(s1)C(=O)C(Cl)=C(Nc1ccc(OC)cc1)C2=O | 3.2 µg/mL (≈ 8.47 µM) | 50 µg/mL (≈ 132 µM) | 3.2 µg/mL (≈ 8.47 µM) | 6.3 µg/mL (≈ 16.7 µM) |
| Cc1ccc(NC2=C(Cl)C(=O)c3sc(CO)cc3C2=O)cc1 | 0.8 µg/mL (≈ 2.4 µM) | 50 µg/mL (≈ 150 µM) | 50 µg/mL (≈ 150 µM) | 1.6 µg/mL (≈ 4.79 µM) |
| COC(=O)c1cc2c(s1)C(=O)C=C(Nc1ccc(C(F)(F)F)cc1)C2=O | 1.6 µg/mL (≈ 4.2 µM) | 50 µg/mL (≈ 131 µM) | 50 µg/mL (≈ 131 µM) | 12.5 µg/mL (≈ 32.8 µM) |
